Data: ChEMBL document CHEMBL3259762, “Synthesis of novel 1,2,3-triazole derivatives of isoniazid and their in vitro and in vivo antimycobacterial activity evaluation” (Eur J Med Chem, 2014)
Converted amounts (≈) assume the structure as drawn. The source made the active and inactive calls. The rule behind the calls is not given here.

What was measured:
THP-1 = assay: Cytotoxicity against human THP1 cells; format: cell-based
[1] = test system: Mycobacterium tuberculosis; assay: Antimycobacterial activity against Mycobacterium tuberculosis H37Rv ATCC 27294 after 14 days by microscopy; format: functional; settings: H37Rv ATCC 27294, 336 h
Outline: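 2-fold serial dilutions of compounds (from DMSO stocks), 50 to 0.195 µM final, in 7H9 broth with 0.05% Tween 80, 0.2% glycerol and ADS. Inoculum is a culture grown to A600 0.2 and diluted 1:1000. Incubated at 37 C for 14 days. MIC99 (99% growth inhibition) read macroscopically with an inverted plate reader. Done in triplicate.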

[2] = test system: Mycobacterium tuberculosis; assay: Antimycobacterial activity against Mycobacterium tuberculosis H37Rv ATCC 27294 infected in Balb/c mouse assessed as reduction in bacterial load in spleen at 100 mg/kg, po qd administered five days in a week starting 2 weeks post challenge measured after 6 weeks relative to untreated control; format: functional
Outline: (§1)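 Balb/c mice of either sex (25-30 g) infected by aerosol in an inhalation chamber, about 1000 bacilli/lung. Oral gavage once daily, 5 days/week, starting 2 weeks post-infection. DMSO and untreated groups as controls. N = 5/group, killed at 3, 6 and 10 weeks of therapy. Lung or spleen homogenates in saline plated in duplicate on 7H11 agar, 37 C for 3–4 weeks. Read-out is log10 CFU/organ.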

[3] = test system: Mycobacterium tuberculosis; assay: Antimycobacterial activity against Mycobacterium tuberculosis H37Rv ATCC 27294 infected in Balb/c mouse assessed as reduction in bacterial load in lung at 100 mg/kg, po qd administered five days in a week starting 2 weeks post challenge measured after 3 weeks relative to untreated control; format: functional; outline: as §1
[4] = test system: Mycobacterium tuberculosis; assay: Antimycobacterial activity against Mycobacterium tuberculosis H37Rv ATCC 27294 infected in Balb/c mouse assessed as reduction in bacterial load in lung at 100 mg/kg, po qd administered five days in a week starting 2 weeks post challenge measured after 6 weeks relative to untreated control; format: functional; outline: as §1
[5] = test system: Mycobacterium tuberculosis; assay: Antimycobacterial activity against Mycobacterium tuberculosis H37Rv ATCC 27294 infected in Balb/c mouse assessed as reduction in bacterial load in spleen at 100 mg/kg, po qd administered five days in a week starting 2 weeks post challenge measured after 10 weeks relative to untreated control; format: functional; outline: as §1
[6] = test system: Mycobacterium tuberculosis; assay: Antimycobacterial activity against Mycobacterium tuberculosis H37Rv ATCC 27294 infected in Balb/c mouse assessed as reduction in bacterial load in spleen at 100 mg/kg, po qd administered five days in a week starting 2 weeks post challenge measured after 3 weeks relative to untreated control; format: functional; outline: as §1
[7] = test system: Mycobacterium tuberculosis; assay: Antimycobacterial activity against Mycobacterium tuberculosis H37Rv ATCC 27294 infected in Balb/c mouse assessed as reduction in bacterial load in lung at 100 mg/kg, po qd administered five days in a week starting 2 weeks post challenge measured after 10 weeks relative to untreated control; format: functional; outline: as §1
[8] = test system: Mycobacterium tuberculosis; assay: Antimycobacterial activity against Mycobacterium tuberculosis H37Rv ATCC 27294 infected in Balb/c mouse assessed as reduction in bacterial load in spleen at 25 mg/kg, po qd administered five days in a week starting 2 weeks post challenge measured after 3 to 6 weeks relative to untreated control; format: functional, organism-based; parameters: dose 25 mg/kg; outline: as §1
[9] = test system: Mycobacterium tuberculosis; assay: Antimycobacterial activity against Mycobacterium tuberculosis H37Rv ATCC 27294 infected in Balb/c mouse assessed as reduction in bacterial load in spleen at 100 mg/kg, po qd administered five days in a week starting 2 weeks post challenge measured after 6 weeks relative to DMSO-treated control; format: functional; outline: as §1
[10] = test system: Mycobacterium tuberculosis; assay: Antimycobacterial activity against Mycobacterium tuberculosis H37Rv ATCC 27294 infected in Balb/c mouse assessed as reduction in bacterial load in spleen at 25 mg/kg, po qd administered five days in a week starting 2 weeks post challenge measured after 10 weeks relative to untreated control; format: functional; outline: as §1
[11] = test system: Mycobacterium tuberculosis; assay: Antimycobacterial activity against Mycobacterium tuberculosis H37Rv ATCC 27294 infected in Balb/c mouse assessed as reduction in bacterial load in spleen at 50 mg/kg, po qd administered five days in a week starting 2 weeks post challenge measured after 10 weeks relative to DMSO-treated control; format: functional; outline: as §1
[12] = test system: Mycobacterium tuberculosis; assay: Antimycobacterial activity against Mycobacterium tuberculosis H37Rv ATCC 27294 infected in Balb/c mouse assessed as reduction in bacterial load in spleen at 50 mg/kg, po qd administered five days in a week starting 2 weeks post challenge measured after 6 weeks relative to DMSO-treated control; format: functional; outline: as §1
[13] = test system: Mycobacterium tuberculosis; assay: Antimycobacterial activity against Mycobacterium tuberculosis H37Rv ATCC 27294 infected in Balb/c mouse assessed as reduction in bacterial load in lung at 25 mg/kg, po qd administered five days in a week starting 2 weeks post challenge measured after 3 to 10 weeks relative to untreated control; format: functional, organism-based; parameters: dose 25 mg/kg; outline: as §1
[14] = test system: Mycobacterium tuberculosis; assay: Antimycobacterial activity against Mycobacterium tuberculosis H37Rv ATCC 27294 infected in Balb/c mouse assessed as reduction in bacterial load in spleen at 50 mg/kg, po qd administered five days in a week starting 2 weeks post challenge measured after 3 weeks relative to DMSO-treated control; format: functional; outline: as §1
[15] = test system: Mycobacterium tuberculosis; assay: Antimycobacterial activity against Mycobacterium tuberculosis H37Rv ATCC 27294 infected in Balb/c mouse assessed as reduction in bacterial load in lung at 100 mg/kg, po qd administered five days in a week starting 2 weeks post challenge measured after 10 weeks relative to DMSO-treated control; format: functional; outline: as §1
[16] = test system: Mycobacterium tuberculosis; assay: Antimycobacterial activity against Mycobacterium tuberculosis H37Rv ATCC 27294 infected in Balb/c mouse assessed as reduction in bacterial load in spleen at 100 mg/kg, po qd administered five days in a week starting 2 weeks post challenge measured after 10 weeks relative to DMSO-treated control; format: functional
[17] = test system: Mycobacterium tuberculosis; assay: Antimycobacterial activity against Mycobacterium tuberculosis H37Rv ATCC 27294 infected in Balb/c mouse assessed as reduction in bacterial load in spleen at 100 mg/kg, po qd administered five days in a week starting 2 weeks post challenge measured after 3 weeks relative to DMSO-treated control; format: functional; outline: as §1
[18] = test system: Mycobacterium tuberculosis; assay: Antimycobacterial activity against Mycobacterium tuberculosis H37Rv ATCC 27294 infected in Balb/c mouse assessed as reduction in bacterial load in lung at 100 mg/kg, po qd administered five days in a week starting 2 weeks post challenge measured after 6 weeks relative to DMSO-treated control; format: functional; outline: as §1
[19] = test system: Mycobacterium tuberculosis; assay: Antimycobacterial activity against Mycobacterium tuberculosis H37Rv ATCC 27294 infected in Balb/c mouse assessed as reduction in bacterial load in lung at 100 mg/kg, po qd administered five days in a week starting 2 weeks post challenge measured after 3 weeks relative to DMSO-treated control; format: functional; outline: as §1
[20] = test system: Mycobacterium tuberculosis; assay: Antimycobacterial activity against Mycobacterium tuberculosis H37Rv ATCC 27294 infected in Balb/c mouse assessed as reduction in bacterial load in lung at 50 mg/kg, po qd administered five days in a week starting 2 weeks post challenge measured after 3 to 10 weeks relative to untreated control; format: functional, organism-based; parameters: dose 50 mg/kg; outline: as §1
[21] = test system: Mycobacterium tuberculosis; assay: Ratio of isoniazid MIC99 to compound MIC99 for Mycobacterium tuberculosis H37Rv ATCC 27294 after 14 days by microscopy; format: functional

Structure (SMILES): CCC(=O)OCc1cn(CCOc2ccc(/C=N/NC(=O)c3ccncc3)cc2)nn1
- Activity (THP-1): > 50 µM
- MIC99 [1]: 0.78 µM (≈ 0.33 µg/mL)

Structure (SMILES): O=C(N/N=C/c1ccc(OCCCn2cc(COc3ccccc3)nn2)cc1)c1ccncc1
- Activity (THP-1): > 50 µM
- MIC99 [1]: 0.39 µM (≈ 0.178 µg/mL)

Structure (SMILES): CCCCc1cn(CCOc2ccc(/C=N/NC(=O)c3ccncc3)cc2)nn1
- Activity (THP-1): > 50 µM
- MIC99 [1]: 0.78 µM (≈ 0.306 µg/mL)

Structure (SMILES): NNC(=O)c1ccncc1 [ISONIAZID]
- log10cfu [2]: 3.68
- log10cfu [3]: 1.22
- log10cfu [4]: 2.59
- MIC99 [1]: 0.39 µM (≈ 0.0535 µg/mL)
- log10cfu [5]: 4
- log10cfu [6]: 2.66
- log10cfu [7]: 3.38

Structure (SMILES): CC(C)n1cc(COc2ccc(/C=N/NC(=O)c3ccncc3)cc2)nn1
- Activity (THP-1): > 50 µM
- MIC99 [1]: 0.78 µM (≈ 0.284 µg/mL)

Structure (SMILES): CCCc1cn(CCCOc2ccc(/C=N/NC(=O)c3ccncc3)cc2)nn1
- Activity (THP-1): > 50 µM
- MIC99 [1]: 0.78 µM (≈ 0.306 µg/mL)

Structure (SMILES): O=C(N/N=C/c1ccc(OCCn2cc(C3(O)CCCCC3)nn2)cc1)c1ccncc1
- Activity (THP-1): > 50 µM
- MIC99 [1]: 0.39 µM (≈ 0.169 µg/mL)

Structure (SMILES): Cc1ccc(OCc2cn(CCOc3ccc(/C=N/NC(=O)c4ccncc4)cc3)nn2)cc1
- Activity (THP-1): > 50 µM
- MIC99 [1]: 0.39 µM (≈ 0.178 µg/mL)

Structure (SMILES): O=C(N/N=C/c1ccc(OCCn2cc(CO)nn2)cc1)c1ccncc1
- Activity (THP-1): > 50 µM
- MIC99 [1]: 0.78 µM (≈ 0.286 µg/mL)

Structure (SMILES): CCCCc1cn(CCCOc2ccc(/C=N/NC(=O)c3ccncc3)cc2)nn1
- Activity (THP-1): > 50 µM
- MIC99 [1]: 0.39 µM (≈ 0.159 µg/mL)

Structure (SMILES): O=C(N/N=C/c1ccc(OCCn2cc(COc3ccccc3)nn2)cc1)c1ccncc1
- Activity (THP-1): > 50 µM
- MIC99 [1]: 0.39 µM (≈ 0.173 µg/mL)

Structure (SMILES): O=C(N/N=C/c1ccc(OCCn2cc(-c3ccccn3)nn2)cc1)c1ccncc1
- Activity (THP-1): > 50 µM
- MIC99 [1]: 0.39 µM (≈ 0.161 µg/mL)

Structure (SMILES): CCCn1cc(COc2ccc(/C=N/NC(=O)c3ccncc3)cc2)nn1
- Activity (THP-1): > 50 µM
- MIC99 [1]: 0.78 µM (≈ 0.284 µg/mL)

Structure (SMILES): O=C(N/N=C/c1ccc(OCCCn2cc(COc3ccc(Cl)cc3)nn2)cc1)c1ccncc1
- Activity (THP-1): > 50 µM
- MIC99 [1]: 0.78 µM (≈ 0.383 µg/mL)

Structure (SMILES): O=C(N/N=C/c1ccc(OCCCn2cc(CO)nn2)cc1)c1ccncc1
- Activity (THP-1): > 50 µM
- MIC99 [1]: 0.78 µM (≈ 0.297 µg/mL)

Structure (SMILES): CCCCCn1cc(COc2ccc(/C=N/NC(=O)c3ccncc3)cc2)nn1
- Activity (THP-1): > 50 µM
- MIC99 [1]: 0.39 µM (≈ 0.153 µg/mL)

Structure (SMILES): O=C(N/N=C/c1ccc(OCCn2cc(COc3ccc(Cl)cc3)nn2)cc1)c1ccncc1
- Activity [8]: inactive
- log10cfu [9]: 2.58
- log10cfu [10]: 1.5
- log10cfu [11]: 3.31
- log10cfu [12]: 2.15
- Activity [13]: inactive
- log10cfu [14]: 1.08
- log10cfu [15]: 0.91
- log10cfu [16]: 2.58
- Activity (THP-1): > 50 µM
- MIC99 [1]: 0.195 µM (≈ 0.093 µg/mL)
- log10cfu [17]: 1.46
- log10cfu [18]: 0.82
- log10cfu [19]: 0.02
- Activity [20]: inactive
- Ratio [21]: 2

Structure (SMILES): CO[C@H]1/C=C/O[C@@]2(C)Oc3c(C)c(O)c4c(O)c(c(/C=N/N5CCN(C)CC5)c(O)c4c3C2=O)NC(=O)/C(C)=C\C=C\[C@H](C)[C@H](O)[C@@H](C)[C@@H](O)[C@@H](C)[C@H](OC(C)=O)[C@@H]1C [RIFAMPIN]
- log10cfu [9]: 3.31
- log10cfu [15]: 6.14
- log10cfu [17]: 1.76
- log10cfu [18]: 2.8
- log10cfu [19]: 1.93

Structure (SMILES): CCCCn1cc(COc2ccc(/C=N/NC(=O)c3ccncc3)cc2)nn1
- Activity (THP-1): > 50 µM
- MIC99 [1]: 0.39 µM (≈ 0.148 µg/mL)

Structure (SMILES): CCC(=O)OCc1cn(CCCOc2ccc(/C=N/NC(=O)c3ccncc3)cc2)nn1
- Activity (THP-1): > 50 µM
- MIC99 [1]: 0.78 µM (≈ 0.34 µg/mL)

Structure (SMILES): O=C(N/N=C/c1ccc(OCCCn2cc(C3(O)CCCCC3)nn2)cc1)c1ccncc1
- Activity (THP-1): > 50 µM
- MIC99 [1]: 0.78 µM (≈ 0.35 µg/mL)

Structure (SMILES): O=C(N/N=C/c1ccc(OCCn2cc(-c3ccccc3)nn2)cc1)c1ccncc1
- Activity (THP-1): > 50 µM
- MIC99 [1]: 0.39 µM (≈ 0.161 µg/mL)

Structure (SMILES): Cc1ccc(OCc2cn(CCCOc3ccc(/C=N/NC(=O)c4ccncc4)cc3)nn2)cc1
- Activity (THP-1): > 50 µM
- MIC99 [1]: 0.78 µM (≈ 0.367 µg/mL)

Structure (SMILES): O=C(N/N=C/c1ccc(OCc2cn(Cc3ccccc3)nn2)cc1)c1ccncc1
- Activity (THP-1): > 50 µM
- MIC99 [1]: 0.78 µM (≈ 0.322 µg/mL)
